Among the data in ChEMBL document CHEMBL1127831, “Synthesis and structure-activity relationships of new antitumor taxoids. Effects of cyclohexyl substitution at the C-3' and/or C-2 of taxotere (docetaxel)” (J Med Chem, 1994) are IC50 and IC50 ratio values, retold here.

The subject of assay [1] is P388. Put plainly: In vitro cytotoxicity against murine P388 leukemia cell line. The assay is classed as functional, cell-based. Conditions: Mus musculus. Summed up: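 P388 cells kept in RPMI 1640 with 10% foetal calf serum, 10 μM 2-mercaptoethanol, 2 mM L-glutamine and penicillin/streptomycin. Seeded at 1×10^5 cells/mL and grown 96 h with various taxoid concentrations, each in quadruplicate. Viability read by 16 h neutral red (0.02%) uptake, SDS lysis and OD at 540 and 346 nm. IC50 for 50% growth inhibition taken from three separate experiments.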

Assay [2] deals with P388. The experiment in a line: In vitro cytotoxicity against murine P388 doxorubicin resistant leukemia cell line. Conditions: Mus musculus. The assay is classed as functional, cell-based. The gist of the method:
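P388/Dox cells grown in RPMI 1640 with 10% foetal calf serum, 2-mercaptoethanol, L-glutamine and antibiotics, with doxorubicin 1 μg/mL kept in the medium. Seeded at 1×10^5 cells/mL and exposed 96 h to a range of taxoid concentrations, quadruplicate points. Neutral red 0.02% added for 16 h, cells lysed in 1% SDS, OD read at 540 and 346 nm. IC50 = 50% growth inhibition, from three separate experiments.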

Assay [3] in a line: Ratio of inhibition of the rate of microtubule disassembly by the compound to that of paclitaxel. The assay is classed as functional. Summed up:
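Porcine brain tubulin, MAP-depleted on phosphocellulose, used at 9 μM in MES pH 6.8 buffer with glycerol, 6 mM MgCl2 and 1 mM GTP. Taxoid in ethanol (0.1–5 μM) was added, tubulin polymerized 30 min at 37 °C, then cooled to 6 °C. Depolymerization rate was taken from the turbidity (350 nm) decline slope. The IC50 for 50% rate decrease was divided by the paclitaxel IC50.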

≈ marks a conversion by molar mass, not a printed value.

By IC50 is commonly meant the concentration at which inhibition is half-maximal. A lower IC50 goes with higher potency. For the compound `CC(=O)O[C@@]12CO[C@@H]1C[C@H](O)[C@@]1(C)C(=O)[C@H](O)C3=C(C)[C@@H](OC(=O)[C@H](O)[C@@H](NC(=O)OC(C)(C)C)c4ccccc4)C[C@@](O)([C@@H](OC(=O)c4ccccc4)[C@H]21)C3(C)C.O.O.O` [DOCETAXEL], the figures for the IC50 in assay [1] and in assay [2] were 0.008 µg/mL and 1.5 µg/mL, respectively. Also, the IC50 ratio in assay [3] worked out at 0.7.
For the compound `CC(=O)O[C@@]12CO[C@@H]1C[C@H](O)[C@@]1(C)C(=O)[C@H](O)C3=C(C)[C@@H](OC(=O)[C@H](O)C(NC(=O)OC(C)(C)C)C4CCCCC4)C[C@@](O)([C@@H](OC(=O)c4ccccc4)C12)C3(C)C` (stereo not given in full), the half-inhibitory concentration (IC50) in assay [1] came to 0.063 µg/mL (≈ 0.0774 µM); in assay [2], 3.1 µg/mL (≈ 3.81 µM). In addition, the IC50 ratio in assay [3] was 0.72.
For the compound `CC(=O)O[C@@]12CO[C@@H]1C[C@H](O)[C@@]1(C)C(=O)[C@H](O)C3=C(C)[C@@H](OC(=O)[C@H](O)C(NC(=O)OC(C)(C)C)C4CCCCC4)C[C@@](O)([C@@H](OC(=O)C4CCCCC4)C12)C3(C)C` (stereo not given in full), the values for the IC50 in assay [1] and in assay [2] were 0.076 µg/mL (≈ 0.0927 µM) and 3.6 µg/mL (≈ 4.39 µM), respectively. In addition, the IC50 ratio in assay [3] stood at 2.
The like results for `CC(=O)O[C@H]1C(=O)[C@@]2(C)C([C@H](OC(=O)C3CCCCC3)[C@]3(O)C[C@H](OC(=O)[C@H](O)C(NC(=O)c4ccccc4)c4ccccc4)C(C)=C1C3(C)C)[C@]1(OC(C)=O)CO[C@@H]1C[C@@H]2O` (stereo not given in full) were, in that order, 0.45 µg/mL (≈ 0.523 µM), 7.5 µg/mL (≈ 8.72 µM) and 1.7.
As for `CC(=O)O[C@@]12CO[C@@H]1C[C@H](O)[C@@]1(C)C(=O)[C@H](O)C3=C(C)[C@@H](OC(=O)[C@H](O)C(NC(=O)OC(C)(C)C)c4ccccc4)C[C@@](O)([C@@H](OC(=O)C4CCCCC4)C12)C3(C)C` (stereo not given in full), the IC50 in assay [1] came out at 0.09 µg/mL (≈ 0.111 µM); in assay [2], 6.3 µg/mL (≈ 7.74 µM). Further, the IC50 ratio in assay [3] is 0.85.
